According to ChEMBL document CHEMBL5712896, “Targeting EHMT2 reverses EGFR-TKI resistance in NSCLC by epigenetically regulating the PTEN/AKT signaling pathway” (2018):
Activity calls are given as the source filed them. The rule behind the calls is not given here.

What was measured:
PC-9/ER [1] = test: Induction of apoptosis in human PC-9/ER cells assessed as early apoptotic cells at 1 uM for 48 hrs by annexin V/PI staining based flow cytometric analysis in presence of PTEN vector relative to control; assay type: functional
In short: (§1)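 PC9/ER cells given a PTEN expression vector or mock vector, then Erlotinib 1 μM for 48 h. Cells stained with Annexin V–FITC/PI (5 min, room temperature, dark) and analyzed by flow cytometry.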

PC-9/ER [2] = test: Induction of apoptosis in human PC-9/ER cells assessed as early apoptotic cells at 1 uM for 48 hrs by annexin V/PI staining based flow cytometric analysis in presence of scramble non-target siRNA (reference value: 1.3%); assay type: functional
PC-9/ER [3] = test: Induction of apoptosis in human PC-9/ER cells assessed as late apoptotic cells at 1 uM for 48 hrs by annexin V/PI staining based flow cytometric analysis in presence of scramble non-target siRNA (reference value: 4.2%); assay type: functional
PC-9 [4] = test: Induction of apoptosis in human PC-9 cells assessed as necrotic cells at 0.1 uM for 48 hrs by annexin V/PI staining based flow cytometric analysis in presence of PTEN-siRNA relative to control; assay type: functional
In short: (§2)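 PC9 cells given PTEN siRNA or scramble siRNA, then Erlotinib 0.1 μM for 48 h. Apoptosis by Annexin V–FITC/PI staining for 5 min at room temperature in the dark, read by flow cytometry.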

PC-9/ER [5] = test: Induction of apoptosis in human PC-9/ER cells assessed as necrotic cells at 1 uM for 48 hrs by annexin V/PI staining based flow cytometric analysis relative to control; assay type: functional; in short: as §1
PC-9/ER [6] = test: Induction of apoptosis in human PC-9/ER cells assessed as viable cells at 1 uM for 48 hrs by annexin V/PI staining based flow cytometric analysis in presence of […] siRNA (reference value: 92.2%); assay type: functional; conditions: read-out: Activity
PC-9/ER [7] = test: Induction of apoptosis in human PC-9/ER cells assessed as viable cells at 1 uM for 48 hrs by annexin V/PI staining based flow cytometric analysis relative to control; assay type: functional; conditions: read-out: Activity; in short: as §1
PC-9/ER [8] = test: Induction of apoptosis in human PC-9/ER cells assessed as early apoptotic cells at 1 uM for 48 hrs by annexin V/PI staining based flow cytometric analysis in presence of […] siRNA (reference value: 1.3%); assay type: functional
PC-9/ER [9] = test: Induction of apoptosis in human PC-9/ER cells assessed as necrotic cells at 1 uM for 48 hrs by annexin V/PI staining based flow cytometric analysis (reference value: 2.1%); assay type: functional
PC-9 [10] = test: Induction of apoptosis in human PC-9 cells assessed as viable cells at 0.1 uM for 48 hrs by annexin V/PI staining based flow cytometric analysis relative to control; assay type: functional; conditions: read-out: Activity; in short: as §2
PC-9/ER [11] = test: Induction of apoptosis in human PC-9/ER cells assessed as late apoptotic cells at 1 uM for 48 hrs by annexin V/PI staining based flow cytometric analysis in presence of PTEN vector relative to control; assay type: functional; in short: as §1
PC-9/ER [12] = test: Induction of apoptosis in human PC-9/ER cells assessed as early apoptotic cells at 1 uM for 48 hrs by annexin V/PI staining based flow cytometric analysis (reference value: 0.9%); assay type: functional
PC-9/ER [13] = test: Induction of apoptosis in human PC-9/ER cells assessed as late apoptotic cells at 1 uM for 48 hrs by annexin V/PI staining based flow cytometric analysis relative to control; assay type: functional; in short: as §1
PC-9/ER [14] = test: Induction of apoptosis in human PC-9/ER cells assessed as viable cells at 1 uM for 48 hrs by annexin V/PI staining based flow cytometric analysis in presence of PTEN vector relative to control; assay type: functional; conditions: read-out: Activity; in short: as §1
PC-9 [15] = test: Induction of apoptosis in human PC-9 cells assessed as necrotic cells at 0.1 uM for 48 hrs by annexin V/PI staining based flow cytometric analysis relative to control; assay type: functional; in short: as §2
PC-9/ER [16] = test: Induction of apoptosis in human PC-9/ER cells assessed as necrotic cells at 1 uM for 48 hrs by annexin V/PI staining based flow cytometric analysis in presence of PTEN vector relative to control; assay type: functional; in short: as §1
PC-9/ER [17] = test: Antitumor activity against human PC-9/ER cells xenografted in SCID mouse assessed as inhibition of tumor growth at 12.5 mg/kg, ip daily for 3 weeks; assay type: functional, organism-based
In short: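 Male SCID mice, 7–8 weeks old, injected s.c. in the right flank with 5 × 10^6 PC9/ER cells in PBS. At an average tumor volume of 50 mm3, randomized into groups of n = 6: saline, UNC0642 2.5 mg/kg bid i.p., Erlotinib 12.5 mg/kg/day i.p., or both. Tumor volume tracked and body weight recorded; tumors weighed after sacrifice at 3 weeks.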

PC-9/ER [18] = test: Induction of apoptosis in human PC-9/ER cells assessed as late apoptotic cells at 1 uM for 48 hrs by annexin V/PI staining based flow cytometric analysis (reference value: 5.7%); assay type: functional
PC-9/ER [19] = test: Induction of apoptosis in human PC-9/ER cells assessed as viable cells at 1 uM for 48 hrs by annexin V/PI staining based flow cytometric analysis in presence of scramble non-target siRNA (reference value: 92.2%); assay type: functional; conditions: read-out: Activity
PC-9 [20] = test: Induction of apoptosis in human PC-9 cells assessed as early apoptotic cells at 0.1 uM for 48 hrs by annexin V/PI staining based flow cytometric analysis in presence of PTEN-siRNA relative to control; assay type: functional; in short: as §2
PC-9/ER [21] = test: Antiproliferative activity against human PC-9/ER cells assessed as reduction in cell survival rate pretreated with UNC0638 followed by compound addition upto 1 uM incubated for 48 hrs by MTT assay; assay type: functional, cell-based
In short: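 PC9/ER cells pretreated with UNC0638 (100 nM), DMSO as control, then given Erlotinib at a range of concentrations for 48 h. Viability by MTT: 4 h at 37 °C, formazan dissolved in DMSO, absorbance at 570 nm.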

PC-9/ER [22] = test: Induction of apoptosis in human PC-9/ER cells assessed as viable cells at 1 uM for 48 hrs by annexin V/PI staining based flow cytometric analysis (reference value: 91.4%); assay type: functional; conditions: read-out: Activity
PC-9 [23] = test: Induction of apoptosis in human PC-9 cells assessed as viable cells at 0.1 uM for 48 hrs by annexin V/PI staining based flow cytometric analysis in presence of PTEN-siRNA relative to control; assay type: functional; conditions: read-out: Activity; in short: as §2
PC-9 [24] = test: Induction of apoptosis in human PC-9 cells assessed as late apoptotic cells at 0.1 uM for 48 hrs by annexin V/PI staining based flow cytometric analysis relative to control; assay type: functional; in short: as §2
PC-9/ER [25] = test: Induction of apoptosis in human PC-9/ER cells assessed as late apoptotic cells at 1 uM for 48 hrs by annexin V/PI staining based flow cytometric analysis in presence of […] siRNA (reference value: 4.2%); assay type: functional
PC-9/ER [26] = test: Induction of apoptosis in human PC-9/ER cells assessed as necrotic cells at 1 uM for 48 hrs by annexin V/PI staining based flow cytometric analysis in presence of […] siRNA (reference value: 2.3%); assay type: functional
PC-9 [27] = test: Induction of apoptosis in human PC-9 cells assessed as late apoptotic cells at 0.1 uM for 48 hrs by annexin V/PI staining based flow cytometric analysis in presence of PTEN-siRNA relative to control; assay type: functional; in short: as §2
PC-9/ER [28] = test: Induction of apoptosis in human PC-9/ER cells assessed as necrotic cells at 1 uM for 48 hrs by annexin V/PI staining based flow cytometric analysis in presence of scramble non-target siRNA (reference value: 2.3%); assay type: functional
PC-9/ER [29] = test: Induction of apoptosis in human PC-9/ER cells assessed as early apoptotic cells at 1 uM for 48 hrs by annexin V/PI staining based flow cytometric analysis relative to control; assay type: functional; in short: as §1
PC-9 [30] = test: Induction of apoptosis in human PC-9 cells assessed as early apoptotic cells at 0.1 uM for 48 hrs by annexin V/PI staining based flow cytometric analysis relative to control; assay type: functional; in short: as §2

**Q.** `C#Cc1cccc(Nc2ncnc3cc(OCCOC)c(OCCOC)cc23)c1` [ERLOTINIB] was tested. Which Activity (PC-9/ER [1]) did it give?
**A.** The Activity was 22.7%.

**Q.** What about the Activity (PC-9/ER [2]) of the same molecule?
**A.** Its Activity is 1.3%.

**Q.** What about the Activity (PC-9/ER [3]) of the same molecule?
**A.** Its Activity is 9.8%.

**Q.** And the Activity (PC-9 [4])?
**A.** The Activity was 1.6%.

**Q.** And the Activity (PC-9/ER [5])?
**A.** The Activity was 1.6%.

**Q.** And the viability at 1 µM (PC-9/ER [6])?
**A.** Its viability at 1 µM is 77.4%.

**Q.** What about the viability at 1 µM (PC-9/ER [7]) of the same molecule?
**A.** The viability at 1 µM was 87.1%.

**Q.** And the Activity (PC-9/ER [8])?
**A.** Its Activity is 0.6%.

**Q.** What about the Activity (PC-9/ER [9]) of the same molecule?
**A.** The Activity was 4.9%.

**Q.** And the viability at 0.1 µM (PC-9 [10])?
**A.** The viability at 0.1 µM was 58.2%.

**Q.** What about the Activity (PC-9/ER [11]) of the same molecule?
**A.** The Activity was 5.7%.

**Q.** What about the Activity (PC-9/ER [12]) of the same molecule?
**A.** Its Activity is 2.8%.

**Q.** And the Activity (PC-9/ER [13])?
**A.** Its Activity is 6.4%.

**Q.** What about the viability at 1 µM (PC-9/ER [14]) of the same molecule?
**A.** Its viability at 1 µM is 70.1%.

**Q.** And the Activity (PC-9 [15])?
**A.** The Activity was 5.1%.

**Q.** What about the Activity (PC-9/ER [16]) of the same molecule?
**A.** The Activity was 1.5%.

**Q.** What about the Activity (PC-9/ER [17]) of the same molecule?
**A.** Its Activity is “inactive”.

**Q.** What about the Activity (PC-9/ER [18]) of the same molecule?
**A.** Its Activity is 14.5%.

**Q.** And the viability at 1 µM (PC-9/ER [19])?
**A.** The viability at 1 µM was 82.7%.

**Q.** What about the Activity (PC-9 [20]) of the same molecule?
**A.** The Activity was 15.3%.

**Q.** What about the Activity (PC-9/ER [21]) of the same molecule?
**A.** Its Activity is “Active”.

**Q.** And the viability at 1 µM (PC-9/ER [22])?
**A.** The viability at 1 µM was 77.8%.

**Q.** And the viability at 0.1 µM (PC-9 [23])?
**A.** The viability at 0.1 µM was 76.5%.

**Q.** And the Activity (PC-9 [24])?
**A.** Its Activity is 18.8%.

**Q.** What about the Activity (PC-9/ER [25]) of the same molecule?
**A.** The Activity was 17.5%.

**Q.** What about the Activity (PC-9/ER [26]) of the same molecule?
**A.** Its Activity is 4.5%.

**Q.** What about the Activity (PC-9 [27]) of the same molecule?
**A.** The Activity was 6.6%.

**Q.** What about the Activity (PC-9/ER [28]) of the same molecule?
**A.** The Activity was 6.2%.

**Q.** And the Activity (PC-9/ER [29])?
**A.** The Activity was 4.9%.

**Q.** What about the Activity (PC-9 [30]) of the same molecule?
**A.** The Activity was 17.9%.
